Test results as given in publication PMC7841779 (ACS Omega, 2021).

Tests used:
LHRH receptor = molecular target: T1, LHRH receptor (Homo sapiens, UniProt P30968); experiment: LHRH receptor competition assay of 99mTc conjugate, MDA-MB-231; type: cell-based; settings: MDA-MB-231 cells, cotreatment with 100 μg LHRH, 1 μCi, 37 °C, γ counter; n = 3
T1 sequence (P30968 1-328): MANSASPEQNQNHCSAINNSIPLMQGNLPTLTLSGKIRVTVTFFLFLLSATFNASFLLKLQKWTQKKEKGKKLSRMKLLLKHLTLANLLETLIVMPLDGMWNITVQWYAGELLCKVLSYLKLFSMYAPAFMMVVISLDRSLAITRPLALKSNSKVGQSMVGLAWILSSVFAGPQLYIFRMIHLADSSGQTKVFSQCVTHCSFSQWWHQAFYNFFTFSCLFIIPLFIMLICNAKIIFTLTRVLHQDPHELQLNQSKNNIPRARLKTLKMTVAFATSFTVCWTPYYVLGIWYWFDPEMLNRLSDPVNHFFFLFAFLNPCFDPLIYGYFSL
Method in brief: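 MDA-MB-231 cells were grown in DMEM with 5 mM L-glutamine, 1% penicillin/streptomycin and 10% FBS at 37 °C, 5% CO2. Cells were seeded at 2 × 10^5 per well and cultured 48 h. 1 μCi (0.037 MBq) of 99mTc-labelled conjugate was added together with 100 μg LHRH and incubated at 37 °C for 15, 30, 60 and 120 min (n = 3). Cells were washed 3× in PBS, trypsinised and γ-counted. Uptake is % of cell counts over total counts, reported as mean ± SEM.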

MDA-MB-231 cells = experiment: MTT cell viability assay, MDA-MB-231; type: cell-based, human; settings: highest dose 100 μM, compared to unconjugated [Re(CO)3(H2O)3]+
4T1 cells = experiment: MTT cell viability assay, 4T1; type: cell-based, mouse; settings: highest dose 100 μM, compared to unconjugated [Re(CO)3(H2O)3]+
Method in brief: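 4T1 cells were kept in DMEM with 10% FBS and penicillin/streptomycin at 37 °C, 5% CO2, then seeded at 2000 cells/100 μL. Test compound or free [Re(CO)3(H2O)3]+ was applied at 0.1–100 μM for 24 h. Cells were washed 3× with PBS and grown 48 h in DMEM/10% FBS. MTT was added for 4 h, cells were solubilised with SDS, and absorbance was read at 595 nm.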

Substance	cell uptake with LHRH cotreatment (competition) (LHRH receptor)	cytotoxicity at the highest dose (MDA-MB-231 cells)	cytotoxicity at the highest dose (4T1 cells)
^99mTc-Acdien-LHRH: Acdien-LHRH radiolabeled with [99mTc(CO)3]+ from Isolink kit	decrease	–	–
Re-Acdien-LHRH: Acdien-LHRH reacted with equimolar [Re(CO)3(H2O)3]+; nonradioactive rhenium-LHRH conjugate	–	did not induce cytotoxicity	–
Re-Acdien-peg-LHRH: PEGylated Acdien-peg-LHRH chelated with [Re(CO)3(H2O)3]+	–	did not induce cytotoxicity	did not induce cytotoxicity
